The text below walks through data of ChEMBL document CHEMBL3407346, “Design, synthesis, and biological evaluation of sulfonyl acrylonitriles as novel inhibitors of cancer metastasis and spread” (J Med Chem, 2015).

Calls of active or inactive are those of the source. No cut-off for these calls is given here.

Data set [1] can be described thus: Cytotoxicity against human SKOV3 cells co-cultured with human mesothelial cells at 10 uM after 4 hrs by firefly luciferase assay relative to control. The data set is classed as functional, SK-OV-3. The procedure, abridged: (§1)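 Co-culture of luciferase-transduced cancer cells (puromycin/G418-selected retroviral pLuc) with confluent human mesothelial monolayers. Suspended cancer cells plus 10 µM compound (final) or DMSO were overlaid for 4 h. Non-adherent cells were washed off and surviving adherent cells quantified by firefly luciferase luminescence. Efficacy = treated/DMSO luminescence ratio; mean±SEM, n=3.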

Data set [2] relates to A2780. The experiment in a line: Cytotoxicity against human A2780 cells co-cultured with human mesothelial cells after 4 hrs by firefly luciferase assay relative to control. The data set is classed as functional, cell-based. The following applies: A2780, 4 h. The procedure, abridged: (§2)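 Luciferase-expressing cancer cells in suspension were treated with a series of compound concentrations or DMSO, overlaid on confluent human mesothelial monolayers for 4 h, and washed to remove non-adherent cells. Surviving adherent cells were read by luciferase luminescence relative to vehicle, and EC50 was derived from the concentration series.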

The nature of data set [3]: Cytotoxicity against human SU86 cells co-cultured with human mesothelial cells after 4 hrs by firefly luciferase assay relative to control. The data set is classed as functional, cell-based. The procedure, abridged: as §2
A short description of data set [4]: Cytotoxicity against human SU86 cells co-cultured with human mesothelial cells at 10 uM after 4 hrs by firefly luciferase assay relative to control. The data set is classed as functional. The procedure, abridged:
as §1

Data set [5] concerns A2780. The data set can be described thus: Cytotoxicity against human A2780 cells co-cultured with human mesothelial cells at 10 uM after 4 hrs by firefly luciferase assay relative to control. The data set is classed as functional. In a few lines: as §1
A short description of data set [6]: Cytotoxicity against human SKOV3 cells co-cultured with human mesothelial cells after 4 hrs by firefly luciferase assay relative to control. Type of data set: functional, cell-based. The settings on record: SK-OV-3, 4 h. In a few lines:
as §2

A short description of data set [7]: Antimetastatic activity against human MIAPaCa2 cells xenografted in ip dosed Ncr-Nu/Nu mouse assessed as local recurrence administered on day 1, 3, 5, 7 and measured after 8 weeks by fluorescent imaging analysis (reference value: 60%). The data set is classed as functional, MIA PaCa-2. In a few lines:
(§3)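 Orthotopic pancreatic model in male NCr-Nu/Nu nude mice, 6-8 wk old. 1×10⁶ RFP-expressing MiaPaCa-2 cells in soluble ECM were injected into the pancreatic tail. Tumour resected with distal pancreatectomy, with no residual disease confirmed by intraoperative RFP imaging. Compound or vehicle (4:1 PEG400:EtOH) given IP at surgery and on days 3, 5 and 7. Local and metastatic recurrence scored by fluorescent imaging after 8 weeks.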

Data set [8] in a line: Antitumor activity against human MIAPaCa2 cells xenografted in ip dosed Ncr-Nu/Nu mouse assessed as metastases administered on day 1, 3, 5, 7 and measured after 8 weeks by fluorescent imaging analysis (reference value: 40%). Type of data set: functional, MIA PaCa-2. The procedure, abridged: as §3
(In general: Xenograft models place foreign cells or tissue in a host animal.)

In data set [9] the test system is A2780. The experiment in a line: Induction of apoptosis in human A2780 cells assessed as increased cellular levels of cleaved PARP at 5 uM after 4 hrs by immunoblot analysis. The data set is classed as functional, cell-based. The procedure, abridged:
(§4)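 A2780 cells were suspended and allowed to adhere for 4 h with DMSO or test compound (5 µM in DMSO). Cells were collected and lysed, lysates normalised for total protein, and cleaved PARP and cleaved caspase 3 detected by immunoblot with actin as loading control. A sulfide analog served as negative control.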
(In general: A western blot detects proteins with antibodies after separation by electrophoresis.)

Data set [10] relates to A2780. The experiment in a line: Induction of apoptosis in human A2780 cells assessed as increased cellular levels of cleaved caspase 3 at 5 uM after 4 hrs by immunoblot analysis. The data set is classed as functional, cell-based. In a few lines:
as §4

Data set [11] deals with Mus musculus. The data set can be described thus: Toxicity in athymic nu/nu mouse xenografted with human A2780 cells assessed as weight loss at 5 mg/kg, ip administered thrice a week for 14 days. Type of data set: organism-based. More on the design: dose 5 mg/kg, route intraperitoneal. The following applies: in vivo, 336 h.
In data set [12] the test system is Mus musculus. The experiment in a line: Toxicity in athymic nu/nu mouse xenografted with human SKOV3 cells assessed as weight loss at 5 mg/kg, ip administered thrice a week for 14 days. More on the design: dose 5 mg/kg, route intraperitoneal. The data set is classed as organism-based, SK-OV-3. The following applies: in vivo, 336 h.
Data set [13] concerns A2780. The experiment in a line: Inhibition of peritoneal carcinomatosis of human A2780 cells in athymic nu/nu mouse at 5 mg/kg, ip administered thrice a week for 14 days by luciferase reporter assay relative to vehicle-treated control. Details: dose 5 mg/kg. Type of data set: functional, organism-based. The procedure, abridged: (§5)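 Athymic female nu/nu mice, 5 weeks old, received 5 mg/kg compound or vehicle (80% PEG400:20% ethanol) IP 4 h before IP injection of 1.5×10⁶ A2780-luc or 2×10⁶ SKOV3-luc cells, n=7 per arm. Dosing continued IP three times a week for 14 days. Tumour burden was imaged weekly by abdominal bioluminescence after IP D-luciferin/ketamine/xylazine; mean±SEM, unpaired t-test vs vehicle.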

A short description of data set [14]: Antimetastatic activity against human MIAPaCa2 cells xenografted in ip dosed Ncr-Nu/Nu mouse assessed as total recurrence administered on day 1, 3, 5, 7 and measured after 8 weeks by fluorescent imaging analysis (reference value: 67%). Type of data set: functional, MIA PaCa-2. In a few lines: as §3
In another data set the test system is SK-OV-3. The experiment in a line: Inhibition of peritoneal carcinomatosis of human SKOV3 cells in athymic nu/nu mouse at 5 mg/kg, ip administered thrice a week for 14 days by luciferase reporter assay relative to vehicle-treated control. The data set is classed as functional, organism-based. More on the design: dose 5 mg/kg. In a few lines: as §5
In general terms: Reporter assays use an easily measured gene product as a stand-in for the process of interest.

Data set [15] can be described thus: Cytotoxicity against human BxPC3 cells co-cultured with human mesothelial cells at 10 uM after 4 hrs by firefly luciferase assay relative to control. Type of data set: functional, BXPC-3. The procedure, abridged: as §1
The nature of data set [16]: Cytotoxicity against human BxPC3 cells co-cultured with human mesothelial cells after 4 hrs by firefly luciferase assay relative to control. Type of data set: functional, cell-based. The following applies: BXPC-3, 4 h. In a few lines: as §2
Data set [17] relates to HT-29. The experiment in a line: Reduction of cellular GSH level in human HT-29 cells incubated for 30 mins followed by co-culturing with human mesothelial cells measured after 5 hrs by […]. Type of data set: functional, cell-based.
Data set [18] is described as follows: Glutathione reactivity assessed as reduction in detectable GSH level by Ellman's reagent-based assay. In a few lines:
(§6)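 Glutathione was measured with a commercial kit per the manufacturer's instructions, with TNB production rate proportional to GSH. Cell-free GSH was tested with compounds, and HT-29 luciferase cell lysates were assayed after compound exposure.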

The test system of data set [19] is HT-29. The experiment in a line: Induction of apoptosis in human HT-29 cells using compound pre-mixed with NAC. Type of data set: functional, cell-based.
The test system of data set [20] is HT-29. The data set can be described thus: Induction of apoptosis in human HT-29 cells at 10 uM incubated for 30 mins followed by coculturing with human mesothelial cells for 5 hrs by firefly luciferase assay in presence of NAC. The data set is classed as functional, cell-based. The procedure, abridged:
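Firefly luciferase-expressing HT-29 cells were incubated 30 min with compound plus vehicle (water) or 680 µM N-acetylcysteine, trypsin-suspended, and co-cultured 5 h on human mesothelial monolayers with compound and NAC. Surviving adherent cells were detected by luciferase luminescence; mean light output ±SEM.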

The test system of data set [21] is HT-29. The data set can be described thus: Reduction of cellular GSH level in human HT-29 cells after 24 hrs by […]. The data set is classed as functional, cell-based. The procedure, abridged: as §6
For data set [22], the system named is HT-29. The data set can be described thus: Cytotoxicity against human HT-29 cells co-cultured with human mesothelial cells at 50 to 200 uM preincubated for 24 hrs followed by co-culturing measured after 4 hrs by firefly luciferase assay relative to control. Type of data set: functional, cell-based. The settings on record: in the assay text read “after 5 hrs” for “after 4 hrs”. The procedure, abridged: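 Luciferase-expressing HT-29 cells were pretreated 24 h with water or various BSO concentrations, trypsin-suspended, then overlaid on confluent human mesothelial monolayers with compound and BSO for 5 h. Non-adherent cells were washed off and survivors read by luciferase luminescence.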

On to `N#C/C=C/S(=O)(=O)c1ccc(C2(C(=O)NC3CCCCC3)CCC2)cc1`, for which the Ratio in data set [1] is reported as 0.33; in [4], 0.32; in the data set with A2780 [5], 0.09; in [15], 0.18. Also, the EC50 was 3.1 µM in the data set on A2780 [2], 8 µM in data set [3], 7.4 µM in [6] and 3.6 µM in data set [16]. Moreover, the Activity in [7] was 30%; in data set [8], 20%; with Mus musculus [11], “Non-toxic”; in the data set with Mus musculus [12], “Non-toxic”; in data set [14], 40%. In addition, the result in the data set on A2780 [9] and in the data set on A2780 [10] was Active. Besides, the inhibition result in the data set on A2780 [13] and in the data set with SK-OV-3 was “Active” throughout.
For the molecule `CC(C)(C)c1ccc(S(=O)(=O)/C=C/C#N)cc1` [BAY-11-7085], the Ratio turned out to be 0.32 in data set [1], 0.13 in data set [4], 0.04 with A2780 [5] and 0.07 in [15]. In addition, the result (in the data set with HT-29 [17]; in data set [18]; in the data set on A2780 [9]; in the data set on A2780 [10]) was Active. Further, the EC50 came to 2.6 µM in the data set on A2780 [2], 5.9 µM in data set [3], 5 µM in [6] and 3.5 µM in data set [16]. Moreover, the Activity in data set [7] is given as 31%; in data set [8], 31%; with Mus musculus [11] it was “Non-toxic”; with Mus musculus [12], “Non-toxic”; in data set [14] it was 38%. Further, the outcome with HT-29 [19] and in the data set on HT-29 [20] was inactive. Further, the inhibition entry in the data set on A2780 [13] and in the data set with SK-OV-3 was “Active” in each case.
Regarding `CC(C)(C(=O)NCc1ccccc1)c1ccc(S(=O)(=O)/C=C/C#N)cc1`, the Ratio in data set [1] is given as 0.52; in data set [4], 0.21; with A2780 [5] it was 0.1; in [15] it was 0.16. Also, the EC50 in the data set on A2780 [2] was 3 µM; in data set [3], 7.4 µM; in data set [6] it was 8.7 µM; in [16], 3.7 µM. For the same molecule, the Activity in data set [7] is 6%; in [8], 6%; in the data set on Mus musculus [11], “Non-toxic”; in the data set on Mus musculus [12] it was “Non-toxic”; in data set [14], 6%. In addition, the result with A2780 [9] and in the data set with A2780 [10] was Active. The inhibition result with A2780 [13] and in the data set on SK-OV-3 was “Active” in each case.
As to `CCCCS(=N)(=O)CC[C@H](N)C(=O)O` (some centres not stated), the result with HT-29 [21] was Active. In addition, the outcome in the data set with HT-29 [22] was inactive.

What is called EC50 is the concentration at which the effect is half-maximal. The low end stands for greater potency, the high end for weaker potency.
